Results reported in ChEMBL document CHEMBL4007435, “A Rational Design of a Selective Inhibitor for Kv1.1 Channels Prevalent in Demyelinated Nerves That Improves Their Impaired Axonal Conduction” (J Med Chem, 2017).
The source made the active and inactive calls. No cut-off for these calls is given here.

How the values were obtained:
[1] = target: T1, Potassium voltage-gated channel subfamily A member 1 (Homo sapiens, UniProt Q09470); test: Inhibition of Kv1.1 (unknown origin)
[2] = Neurotoxicity in C57BL/6J mouse corpus callosum assessed as effect on amplitude of unmyelinated axon N2 wave at 10 uM relative to baseline; format: toxicity, tissue-based; conditions: ex_vivo
How it was run: (§1)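 Male C57BL/6J mice (16 weeks old) kept on normal diet for 8 weeks (n = 5). Coronal slices (400 µm) containing hippocampus. CC stimulated monopolarly at 0.033 Hz (100 µs); field cAPs recorded on contralateral CC at 40–50% maximum response. After 10 min of stable baseline, compound applied at 1 or 10 µM from 10 mM aCSF stock. Mean ± SEM; n = animals.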

Mus musculus [3] = species: Mus musculus; test: (§2) Neuroprotective activity against cuprizone-induced demyelination in C57BL/6J mouse corpus callosum assessed as improvement in neuronal conduction by measuring increase in amplitude of unmyelinated axon N2 wave at 1 uM relative to baseline; format: functional
How it was run: as §1, with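 “fed chow with 0.2% cuprizone” for “kept on normal diet”, “7).” for “5).”, “µs); extracellular” for “µs);”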

[4] = Neurotoxicity in C57BL/6J mouse corpus callosum assessed as effect on amplitude of unmyelinated axon N2 wave at 1 uM relative to baseline; format: toxicity, tissue-based; conditions: ex_vivo; how it was run: as §1
Mus musculus [5] = species: Mus musculus; test: (§3) Neuroprotective activity against cuprizone-induced demyelination in C57BL/6J mouse corpus callosum assessed as improvement in neuronal conduction by measuring increase in amplitude of unmyelinated axon N2 wave at 10 uM relative to baseline; format: functional
How it was run: as §1, with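 “fed chow with 0.2% cuprizone” for “kept on normal diet”, “7).” for “5).”, “µs); extracellular” for “µs);”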

[6] = target: T2, Potassium voltage-gated channel subfamily A member 1/2 (Kv1.1/Kv1.2) (Rattus norvegicus, UniProt P10499+P63142); test: Inhibition of recombinant rat Kv(1.1)2/Kv(1.2)2 expressed in HEK293 cells at -90 mV holding potential by whole cell patch clamp Qpatch method; format: cell-based
How it was run: (§4)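 HEK-293 cells carrying Kv1 channels, either stably expressed (Kv1.1, 1.2, 1.3, 1.4, 1.6, tandem Kv1.1 or 1.2 homotetramers) or transiently transfected (concatemers). Currents were recorded by automated whole-cell clamp with 2-3 MΩ pin-holes. Bath solution (mM): 135 NaCl, 5 KCl, 2 CaCl2, 2 MgCl2, 5 Hepes, 10 sucrose, pH 7.4. Holding potential was −90 mV, with steps to +20 mV for 300 ms. The 10 mM stocks were made in extracellular solution and diluted before use. The readout was steady-state current averaged after 200 ms, and peak current for Kv1.4.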

[7] = as §2; format: functional
How it was run: as §1, with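 “fed chow with 0.2% cuprizone” for “kept on normal diet”, “7).” for “5).”, “µs); extracellular” for “µs);”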

[8] = target: T3, Potassium voltage-gated channel subfamily A member 1/2 (Kv1.1/Kv1.2) (Rattus norvegicus) (UniProt P10499+P63142); test: Inhibition of recombinant rat Kv1.2/1.1/1.2/1.1 expressed in HEK293 cells at 10 uM at -90 mV holding potential by whole cell patch clamp Qpatch method relative to control; format: cell-based; how it was run: as §4
[9] = target: T3, Potassium voltage-gated channel subfamily A member 1/2 (Kv1.1/Kv1.2) (Rattus norvegicus); test: Inhibition of recombinant rat Kv1.1/1.1/1.2/1.2 expressed in HEK293 cells at 10 uM at -90 mV holding potential by whole cell patch clamp Qpatch method relative to control; format: cell-based; how it was run: as §4
[10] = target: Potassium voltage-gated channel subfamily A member 1 (Rattus norvegicus) (UniProt P10499); test: Inhibition of recombinant rat Kv1.1 expressed in HEK293 cells assessed as time constant for activation of Kv1.1 channel current at 10 uM at -90 mV holding potential by whole cell patch clamp Qpatch method (reference value: 1.9 +/- 0.15 ms); format: cell-based
HEK293 = test: Phototoxicity against HEK293 cells under UV irradiation; format: cell-based; conditions: human
Kv1.2 = Kv1.2 (Rattus norvegicus, UniProt P63142); test: Inhibition of recombinant rat Kv1.2 expressed in HEK293 cells at 10 uM at -90 mV holding potential by whole cell patch clamp Qpatch method relative to control; format: cell-based; conditions: HEK293 cells expressing recombinant rat Kv1.2; how it was run: as §4
[11] = target: T2, Potassium voltage-gated channel subfamily A member 1/2 (Kv1.1/Kv1.2); test: Inhibition of recombinant rat Kv1.1/Kv(1.2)3 expressed in HEK293 cells at -90 mV holding potential by whole cell patch clamp Qpatch method; format: cell-based; how it was run: as §4
Kv1.4 = Kv1.4 (Rattus norvegicus, UniProt P15385); test: Inhibition of recombinant rat Kv1.4 expressed in HEK293 cells at 10 uM at -90 mV holding potential by whole cell patch clamp Qpatch method relative to control; format: cell-based; conditions: HEK293 cells expressing recombinant rat Kv1.4; how it was run: as §4
[12] = target: Potassium voltage-gated channel subfamily A member 1 (Rattus norvegicus) (UniProt P10499); test: Inhibition of recombinant rat Kv1.1 expressed in HEK293 cells assessed as shift of half maximal vale for activation at 10 uM at -90 mV holding potential by whole cell patch clamp Qpatch method; format: cell-based
[13] = Partition coefficient, logP of the compound; format: physicochemical; conditions: octanol/water
[14] = target: T3, Potassium voltage-gated channel subfamily A member 1/2 (Kv1.1/Kv1.2) (Rattus norvegicus); test: Inhibition of recombinant rat Kv(1.1)3/Kv1.2 expressed in HEK293 cells assessed as time constant for activation of Kv1.1 channel current at 10 uM at -90 mV holding potential by whole cell patch clamp Qpatch method (reference value: 3.1 +/- 0.2 ms); format: cell-based
[15] = target: T4, Potassium voltage-gated channel subfamily A member 1 (Rattus norvegicus, UniProt P10499); test: Inhibition of recombinant rat Kv(1.1)4 expressed in HEK293 cells at -90 mV holding potential by whole cell patch clamp Qpatch method; format: cell-based; how it was run: as §4
[16] = target: Potassium voltage-gated channel subfamily A member 2 (Rattus norvegicus, UniProt P63142); test: Inhibition of recombinant rat Kv1.2(4) expressed in HEK293 cells at -90 mV holding potential by whole cell patch clamp Qpatch method; format: cell-based; how it was run: as §4
[17] = target: T3, Potassium voltage-gated channel subfamily A member 1/2 (Kv1.1/Kv1.2) (Rattus norvegicus); test: Inhibition of recombinant rat Kv1.2/1.2/1.1/1.1 expressed in HEK293 cells at 10 uM at -90 mV holding potential by whole cell patch clamp Qpatch method relative to control; format: cell-based; how it was run: as §4
[18] = target: Potassium voltage-gated channel subfamily A member 1 (Rattus norvegicus) (UniProt P10499); test: Inhibition of recombinant rat Kv1.1 concatamer expressed in HEK293 cells assessed as time constant for activation of Kv1.1 channel current at -90 mV holding potential by whole cell patch clamp Qpatch method (reference value: 2.2 +/- 0.1 ms); format: cell-based
[19] = target: T3, Potassium voltage-gated channel subfamily A member 1/2 (Kv1.1/Kv1.2) (Rattus norvegicus); test: Inhibition of recombinant rat Kv(1.1)2/Kv(1.2)2 expressed in HEK293 cells assessed as time constant for activation of Kv1.1 channel current at 10 uM at -90 mV holding potential by whole cell patch clamp Qpatch method (reference value: 2.8 +/- 0.4 ms); format: cell-based
[20] = as §3; format: functional
How it was run: as §1, with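 “fed chow with 0.2% cuprizone” for “kept on normal diet”, “7).” for “5).”, “µs); extracellular” for “µs);”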

[21] = target: T1, Potassium voltage-gated channel subfamily A member 1; test: Inhibition of Kv1.1 (unknown origin) expressed in HEK293 cells by whole cell patch clamp Qpatch method; format: cell-based; how it was run: as §4
[22] = target: T2, Potassium voltage-gated channel subfamily A member 1/2 (Kv1.1/Kv1.2); test: Inhibition of recombinant rat Kv(1.1)3/Kv1.2 expressed in HEK293 cells at -90 mV holding potential by whole cell patch clamp Qpatch method; format: cell-based; how it was run: as §4
[23] = target: T4, Potassium voltage-gated channel subfamily A member 1; test: Inhibition of recombinant rat Kv1.1 expressed in HEK293 cells at -90 mV holding potential by whole cell patch clamp Qpatch method; format: cell-based; how it was run: as §4
Kv1.6 = Kv1.6 (Rattus norvegicus, UniProt P17659); test: Inhibition of recombinant rat Kv1.6 expressed in HEK293 cells at 10 uM at -90 mV holding potential by whole cell patch clamp Qpatch method relative to control; format: cell-based; conditions: HEK293 cells expressing recombinant rat Kv1.6; how it was run: as §4
[24] = target: Potassium voltage-gated channel subfamily A member 3 (Rattus norvegicus) (UniProt P15384); test: Inhibition of recombinant rat Kv1.3 expressed in HEK293 cells at 10 uM at -90 mV holding potential by whole cell patch clamp Qpatch method relative to control; format: cell-based; how it was run: as §4
[25] = target: Potassium voltage-gated channel subfamily A member 1 (Rattus norvegicus) (UniProt P10499); test: Inhibition of recombinant rat Kv1.1 expressed in HEK293 cells at 10 uM at -90 mV holding potential by whole cell patch clamp Qpatch method relative to control; format: cell-based; how it was run: as §4

Chain of Potassium voltage-gated channel subfamily A member 1 (Rattus norvegicus) (P10499 whole entry): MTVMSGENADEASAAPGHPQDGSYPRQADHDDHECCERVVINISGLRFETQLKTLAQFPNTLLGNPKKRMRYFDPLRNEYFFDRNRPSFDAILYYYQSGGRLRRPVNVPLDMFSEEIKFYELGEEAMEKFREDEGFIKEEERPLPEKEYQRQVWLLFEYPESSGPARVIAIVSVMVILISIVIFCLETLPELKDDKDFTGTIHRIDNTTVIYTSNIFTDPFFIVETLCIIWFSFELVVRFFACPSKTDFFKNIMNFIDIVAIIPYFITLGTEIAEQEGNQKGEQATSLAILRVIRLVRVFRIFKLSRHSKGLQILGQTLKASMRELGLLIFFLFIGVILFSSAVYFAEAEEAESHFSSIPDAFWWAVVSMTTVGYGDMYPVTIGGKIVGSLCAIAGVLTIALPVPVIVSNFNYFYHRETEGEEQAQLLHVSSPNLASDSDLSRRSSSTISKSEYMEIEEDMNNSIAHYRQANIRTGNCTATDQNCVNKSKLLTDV
T4 sequence (P10499 whole entry): as above
T3 sequence (P10499 whole entry, looked up): as the sequence (P10499 whole entry) above
T3 sequence (P63142 whole entry, looked up): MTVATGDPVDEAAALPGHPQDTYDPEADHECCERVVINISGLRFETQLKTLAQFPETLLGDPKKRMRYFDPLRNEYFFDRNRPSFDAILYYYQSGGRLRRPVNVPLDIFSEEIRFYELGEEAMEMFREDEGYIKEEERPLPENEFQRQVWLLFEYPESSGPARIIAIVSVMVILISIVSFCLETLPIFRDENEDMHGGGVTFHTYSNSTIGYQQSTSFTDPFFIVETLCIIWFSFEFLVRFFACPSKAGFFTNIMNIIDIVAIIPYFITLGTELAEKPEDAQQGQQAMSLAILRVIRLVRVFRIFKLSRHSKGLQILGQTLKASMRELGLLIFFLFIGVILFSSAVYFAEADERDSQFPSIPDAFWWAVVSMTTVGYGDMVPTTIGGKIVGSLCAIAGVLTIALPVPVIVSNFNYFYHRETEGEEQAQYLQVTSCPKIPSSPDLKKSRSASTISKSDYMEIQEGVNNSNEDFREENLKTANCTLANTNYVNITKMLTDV
T1 sequence (Q09470 whole entry): as the sequence (P10499 whole entry) above, with A9V, I202V, T213N, I449M, A471V, G476A, A480T, T481A, D482N counted along it
Chain of Kv1.4 (P15385 whole entry): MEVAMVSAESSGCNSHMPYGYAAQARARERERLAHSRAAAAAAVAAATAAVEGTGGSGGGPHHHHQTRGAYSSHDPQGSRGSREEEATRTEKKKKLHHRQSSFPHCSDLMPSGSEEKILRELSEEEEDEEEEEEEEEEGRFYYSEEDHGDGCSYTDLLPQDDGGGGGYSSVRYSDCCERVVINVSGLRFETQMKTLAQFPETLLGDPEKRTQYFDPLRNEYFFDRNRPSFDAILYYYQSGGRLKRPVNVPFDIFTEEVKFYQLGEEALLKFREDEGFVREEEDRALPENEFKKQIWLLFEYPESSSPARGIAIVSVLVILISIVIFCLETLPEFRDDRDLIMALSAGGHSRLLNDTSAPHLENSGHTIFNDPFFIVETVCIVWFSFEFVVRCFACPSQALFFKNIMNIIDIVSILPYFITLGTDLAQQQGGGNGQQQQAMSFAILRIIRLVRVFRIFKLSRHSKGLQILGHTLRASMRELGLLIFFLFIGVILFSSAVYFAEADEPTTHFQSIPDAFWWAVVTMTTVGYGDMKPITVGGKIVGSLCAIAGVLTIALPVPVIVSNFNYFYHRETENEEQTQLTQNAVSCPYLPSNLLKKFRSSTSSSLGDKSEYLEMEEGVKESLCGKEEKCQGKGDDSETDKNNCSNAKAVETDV
Chain of Potassium voltage-gated channel subfamily A member 3 (Rattus norvegicus) (P15384 whole entry): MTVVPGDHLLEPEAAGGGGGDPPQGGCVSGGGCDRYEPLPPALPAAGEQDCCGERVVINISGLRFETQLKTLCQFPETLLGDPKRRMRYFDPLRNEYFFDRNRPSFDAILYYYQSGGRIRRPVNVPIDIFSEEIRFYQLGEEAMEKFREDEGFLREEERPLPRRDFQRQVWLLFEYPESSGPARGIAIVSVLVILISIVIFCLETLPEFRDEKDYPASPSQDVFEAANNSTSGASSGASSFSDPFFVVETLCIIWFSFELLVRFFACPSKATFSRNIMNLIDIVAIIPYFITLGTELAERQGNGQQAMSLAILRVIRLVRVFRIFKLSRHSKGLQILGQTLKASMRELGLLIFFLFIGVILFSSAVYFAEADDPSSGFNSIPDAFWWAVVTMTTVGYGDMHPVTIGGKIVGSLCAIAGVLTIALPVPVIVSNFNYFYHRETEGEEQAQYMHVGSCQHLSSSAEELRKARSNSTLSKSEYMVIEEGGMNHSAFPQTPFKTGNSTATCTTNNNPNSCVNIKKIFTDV
Chain of Kv1.6 (P17659 whole entry): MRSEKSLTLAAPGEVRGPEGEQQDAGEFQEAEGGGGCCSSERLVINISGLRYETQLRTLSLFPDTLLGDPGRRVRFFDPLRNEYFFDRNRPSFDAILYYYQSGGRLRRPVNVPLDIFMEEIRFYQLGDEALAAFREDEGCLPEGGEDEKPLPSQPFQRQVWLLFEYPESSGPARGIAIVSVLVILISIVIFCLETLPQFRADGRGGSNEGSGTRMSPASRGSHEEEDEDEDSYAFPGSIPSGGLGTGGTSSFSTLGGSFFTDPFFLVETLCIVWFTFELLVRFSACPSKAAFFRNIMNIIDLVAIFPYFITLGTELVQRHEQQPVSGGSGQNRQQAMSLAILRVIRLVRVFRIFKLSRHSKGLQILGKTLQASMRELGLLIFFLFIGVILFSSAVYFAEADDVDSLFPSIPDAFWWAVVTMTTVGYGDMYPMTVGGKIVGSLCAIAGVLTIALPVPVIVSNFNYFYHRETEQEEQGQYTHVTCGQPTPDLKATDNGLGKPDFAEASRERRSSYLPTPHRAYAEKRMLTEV
Chain of Kv1.2 (P63142 whole entry): as the sequence (P63142 whole entry, looked up) above
Chain of Potassium voltage-gated channel subfamily A member 2 (P63142 whole entry): as the sequence (P63142 whole entry, looked up) above

O=C(NCC1CCCCN1)c1cc(OCC(F)(F)F)ccc1OCC(F)(F)F (stereo not drawn) [FLECAINIDE]
IC50 [1]: 209 µM

COc1cc(CNC(=O)CCCC/C=C/C(C)C)ccc1O [CAPSAICIN]
IC50 [1]: 29 µM

Nc1ccncc1 [DALFAMPRIDINE]
Activity [2]: 105.7% | Activity (Mus musculus [3]): inactive | Activity [4]: 105.3% | Activity (Mus musculus [5]): inactive

Cc1ccc(C(c2ccc(C)cc2)(c2ccc(C(=O)NCCN)[nH]2)c2ccc(C(=O)NCCN)[nH]2)cc1.Cl.Cl
IC50 [6]: 57 µM | Activity [2]: 102.6% | Activity [7]: 108.2% | inhibition [8]: 15% | inhibition [9]: 13% | TIME [10]: 5.64e-06 h | Activity (HEK293): Non-Toxic | Activity [4]: 100.9% | inhibition at 10 µM (Kv1.2): 1% | IC50 [11]: > 100 µM | inhibition at 10 µM (Kv1.4): 5% | V1/2 [12]: 40 mV | logP [13]: -1.05 | TIME [14]: 3.89e-06 h | IC50 [15]: 14 µM | IC50 [16]: > 100 µM | inhibition [17]: 15% | TIME [18]: 5.42e-06 h | TIME [19]: 5e-06 h | Activity [20]: 127.8% | IC50 [21]: 16 µM | IC50 [22]: 54 µM | IC50 [23]: 16 µM | inhibition at 10 µM (Kv1.6): 1% | inhibition [24]: 15% | inhibition [25]: 40%

Cc1ccc(C(c2ccc(C)cc2)(c2ccc(C(=O)NCCCCN)[nH]2)c2ccc(C(=O)NCCCCN)[nH]2)cc1.Cl.Cl
Activity (HEK293): Non-Toxic | inhibition at 10 µM (Kv1.2): 3% | inhibition at 10 µM (Kv1.4): 3% | inhibition at 10 µM (Kv1.6): 4% | inhibition [24]: 8% | inhibition [25]: 8%

COC(=O)C1=C(C)NC(C)=C(C(=O)OC)C1c1ccccc1[N+](=O)[O-] [NIFEDIPINE]
IC50 [1]: 96 µM

COc1ccc([C@@H]2Sc3ccccc3N(CCN(C)C)C(=O)[C@@H]2OC(C)=O)cc1 [DILTIAZEM]
IC50 [1]: 144 µM

CC(C)(C)OC(=O)NCCNC(=O)c1ccc(-c2c3nc(c(-c4ccc(C(=O)NCCNC(=O)OC(C)(C)C)cc4)c4ccc([nH]4)c(-c4ccc(C(=O)NCCNC(=O)OC(C)(C)C)cc4)c4nc(c(-c5ccc(C(=O)NCCNC(=O)OC(C)(C)C)cc5)c5ccc2[nH]5)C=C4)C=C3)cc1
IC50 [23]: 13 µM

CC[N+](CC)(CC)CC [TETRYLAMMONIUM]
IC50 [1]: 30 µM

Cc1ccc(C(c2ccc(C)cc2)(c2ccc(C(=O)NCCCN)[nH]2)c2ccc(C(=O)NCCCN)[nH]2)cc1.Cl.Cl
Activity (HEK293): Non-Toxic | inhibition at 10 µM (Kv1.2): 6% | inhibition at 10 µM (Kv1.4): 16% | inhibition at 10 µM (Kv1.6): 5% | inhibition [24]: 32% | inhibition [25]: 35%
